Assay results published in ChEMBL document CHEMBL1275349 (J Med Chem, 2010).
Activity calls are given as the source filed them. The rule behind the calls is not given here.

Columns and labels:
[1] = system: Strongylocentrotus purpuratus; experiment: Agonist activity at NAADP receptor in sea urchin egg homogenate assessed as fold increase in EC50 for induction of Ca2+ release relative to NAADP; assay type: functional, tissue-based
[2] = (§1) Agonist activity at NAADP receptor in sea urchin egg homogenate assessed as induction of Ca2+ release by Fluo-3 staining based fluorimetric assay; assay type: functional, Strongylocentrotus purpuratus
[3] = system: Strongylocentrotus purpuratus; experiment: Agonist activity at NAADP receptor in sea urchin egg homogenate assessed as desensitization of NAADP-induced Ca2+ release at => 1 nM treated for 9 mins before NAADP challenge by Fluo-3 staining based fluorimetric assay; assay type: functional, tissue-based
Summary of the method: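 Strongylocentrotus purpuratus egg homogenate (1.25% v/v) diluted in intracellular medium: 250 mM potassium gluconate pH 7.2, 0.5 mM ATP, 4 mM […], creatinine kinase, 3 μM Fluo-3; 17 °C. Ca2+ release read as fluorescence (ex 490/em 535 nm); EC50 from plateau maximum vs concentration, mean of ≥3 determinations. For desensitization, 9 min pretreatment, then 1 μM NAADP challenge; mean±SEM, n = 3.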

[4] = Displacement of [32P]NAADP from NAADP receptor in sea urchin microsomes after 90 mins by liquid scintillation counting; design: species or system Strongylocentrotus purpuratus, Microsome
Summary of the method: (§2)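 Competition binding in sea urchin egg homogenate: 0.2 nM [32P]NAADP plus seven competitor concentrations, incubated together 90 min at 4 °C, in triplicate. Filtered, washed, filter-bound radioactivity counted by liquid scintillation.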

[5] = system: Strongylocentrotus purpuratus; experiment: Binding affinity to NAADP receptor in sea urchin microsomes assessed as fold increase in IC50 for displacement of [32P]NAADP from receptor relative to NAADP; conditions: Microsome
Summary of the method: as §2, with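 “scintillation. IC50 from fitted curves over ≥3 experiments; fold value is relative to NAADP IC50.” for “scintillation.”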

[6] = system: Strongylocentrotus purpuratus; experiment: Agonist activity at NAADP receptor in sea urchin egg homogenate assessed as induction of Ca2+ release at 2 nM by Fluo-3 staining based fluorimetric assay; assay type: functional, tissue-based
[7] = system: Strongylocentrotus purpuratus; experiment: as §1; assay type: functional

SMILES	fold change (FC) [1]	EC50 [2]	IC50 [4]	fold change (FC) [5]	Activity [6]	Activity [7]	Activity [3]
Nc1ncnc2c1ncn2[C@@H]1O[C@H](COP(=O)(O)OP(=O)(O)OC[C@@H]2O[C@H]([n+]3ccc(-c4ccccc4)c(C(=O)[O-])c3)[C@@H](O)[C@H]2O)[C@@H](O)[C@H]1OP(=O)(O)O	> 50000	> 1000 µM	0.859 µM	540			Active
Cc1cc[n+]([C@H]2O[C@@H](COP(=O)(O)OP(=O)(O)OC[C@H]3O[C@@H](n4cnc5c(N)ncnc54)[C@H](OP(=O)(O)O)[C@@H]3O)[C@H](O)[C@@H]2O)cc1C(=O)[O-]	2200	42.2 µM	0.149 µM	93		Dose-dependent effect	Active
Nc1cc[n+]([C@H]2O[C@@H](COP(=O)(O)OP(=O)(O)OC[C@H]3O[C@@H](n4cnc5c(N)ncnc54)[C@H](OP(=O)(O)O)[C@@H]3O)[C@H](O)[C@@H]2O)cc1C(=O)[O-]	235	4.41 µM	0.141 µM	88			Active
Nc1ncnc2c1ncn2[C@@H]1O[C@H](COP(=O)(O)OP(=O)(O)OC[C@@H]2O[C@H]([n+]3cccc(C(=O)[O-])c3)[C@@H](O)[C@H]2O)[C@@H](O)[C@H]1OP(=O)(O)O						Dose-dependent effect	
CCCCc1cc[n+]([C@H]2O[C@@H](COP(=O)(O)OP(=O)(O)OC[C@H]3O[C@@H](n4cnc5c(N)ncnc54)[C@H](OP(=O)(O)O)[C@@H]3O)[C@H](O)[C@@H]2O)cc1C(=O)[O-]	> 50000	> 1000 µM	0.465 µM	303			Active

Continued, in another order:

fold change (FC) [1]	EC50 [2]	IC50 [4]	fold change (FC) [5]	Activity [6]	Activity [7]	SMILES	Activity [3]
> 50000	> 1000 µM	> 100 µM	> 60000			Nc1ncnc2c1ncn2[C@@H]1O[C@H](COP(=O)(O)OP(=O)(O)OC[C@@H]2O[C@H]([n+]3cc(C(=O)[O-])cc(C(=O)O)c3)[C@@H](O)[C@H]2O)[C@@H](O)[C@H]1OP(=O)(O)O	Active
1.5	0.0274 µM	0.0017 µM	1.1	Active	Dose-dependent effect	Nc1cc(C(=O)[O-])c[n+]([C@H]2O[C@@H](COP(=O)(O)OP(=O)(O)OC[C@H]3O[C@@H](n4cnc5c(N)ncnc54)[C@H](OP(=O)(O)O)[C@@H]3O)[C@H](O)[C@@H]2O)c1	Active
18	0.352 µM	0.037 µM	23			CCc1cc(C(=O)[O-])c[n+]([C@H]2O[C@@H](COP(=O)(O)OP(=O)(O)OC[C@H]3O[C@@H](n4cnc5c(N)ncnc54)[C@H](OP(=O)(O)O)[C@@H]3O)[C@H](O)[C@@H]2O)c1	Active
2.3	0.043 µM	0.0019 µM	1.2	Active	Dose-dependent effect	Cc1cc(C(=O)[O-])c[n+]([C@H]2O[C@@H](COP(=O)(O)OP(=O)(O)OC[C@H]3O[C@@H](n4cnc5c(N)ncnc54)[C@H](OP(=O)(O)O)[C@@H]3O)[C@H](O)[C@@H]2O)c1	Active
90	1.69 µM	0.018 µM	11			[N-]=[N+]=Nc1cc(C(=O)[O-])c[n+]([C@H]2O[C@@H](COP(=O)(O)OP(=O)(O)OC[C@H]3O[C@@H](n4cnc5c(N)ncnc54)[C@H](OP(=O)(O)O)[C@@H]3O)[C@H](O)[C@@H]2O)c1	Active
